Laboratory results reported in ChEMBL document CHEMBL4130494, “Crassiflorone derivatives that inhibit Trypanosoma brucei glyceraldehyde-3-phosphate dehydrogenase (TbGAPDH) and Trypanosoma cruzi trypanothione reductase (TcTR) and display trypanocidal activity” (Eur J Med Chem, 2017).
Values after ≈ are worked out from the molar mass of the structure shown. Active and inactive are the calls of the source. The rule behind the calls is not given here.

What was measured:
[1] = test system: Trypanosoma brucei; experiment: Inhibition of Trypanosoma brucei glyceraldehyde-3-phosphate dehydrogenase at 10 uM using GAP as substrate in presence of NAD+ by spectrophotometric method relative to control
How it was run: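 Recombinant TbGAPDH (200–300 μg protein) in 10 mM triethanolamine, 1.7 mM NaHCO3, 100 mM KCl, 5 mM MgSO4, 1 mM EDTA, pH 7.6, 25 °C, with 400 μM NAD+, 500 μM KH2PO4, 300 μM GAP; NAD+ reduction followed at 340 nm; inhibitors from DMSO stocks; triplicate; reported as percentage activity.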

[2] = target: Trypanothione reductase (Trypanosoma cruzi) (UniProt P28593); experiment: Inhibition of Trypanosoma cruzi trypanothione reductase assessed as reduction in NADPH consumption at 10 uM using 100 uM trypanothione disulfide as substrate by spectrophotometric method
Sequence of Trypanothione reductase (Trypanosoma cruzi) (P28593 whole entry, looked up): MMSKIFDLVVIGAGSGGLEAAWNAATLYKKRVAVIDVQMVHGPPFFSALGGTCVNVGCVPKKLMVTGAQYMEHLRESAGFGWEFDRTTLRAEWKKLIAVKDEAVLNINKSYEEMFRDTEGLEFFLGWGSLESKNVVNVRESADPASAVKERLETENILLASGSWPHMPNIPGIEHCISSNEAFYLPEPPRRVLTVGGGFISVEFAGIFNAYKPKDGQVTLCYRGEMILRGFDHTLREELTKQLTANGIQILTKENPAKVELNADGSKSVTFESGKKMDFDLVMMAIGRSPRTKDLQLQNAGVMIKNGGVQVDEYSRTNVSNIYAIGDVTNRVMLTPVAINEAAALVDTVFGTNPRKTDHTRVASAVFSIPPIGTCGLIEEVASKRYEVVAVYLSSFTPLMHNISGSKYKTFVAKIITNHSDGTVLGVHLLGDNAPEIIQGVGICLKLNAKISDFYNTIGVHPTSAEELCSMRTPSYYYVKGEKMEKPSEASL
How it was run: (§1)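 Recombinant TcTR (5–10 mU) at 25 °C in 40 mM HEPES, 1 mM EDTA, pH 7.5, 100 μM NADPH, 5% DMSO; started with trypanothione disulfide; NADPH consumption read at 340 nm; percentage inhibition calculated.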

[3] = target: Trypanothione reductase (Trypanosoma cruzi) (UniProt P28593); experiment: Inhibition of Trypanosoma cruzi trypanothione reductase assessed as reduction in NADPH consumption at 10 uM using 40 uM trypanothione disulfide as substrate by spectrophotometric method; how it was run: as §1
[4] = test system: Trypanosoma brucei brucei; experiment: Growth inhibition of Trypanosoma brucei brucei Lister 427 bloodstream forms at 5 uM by SYBR Green based assay relative to control; type: functional; details: read-out: GI
[5] = target: hERG (KCNH2) (Homo sapiens, UniProt Q12809); experiment: Inhibition of Tracer Red binding to human ERG expressed in membranes at 10 uM by fluorescence polarization assay relative to control; details: membranes expressing human ERG, probe Tracer Red
Sequence of hERG (KCNH2) (Q12809 whole entry): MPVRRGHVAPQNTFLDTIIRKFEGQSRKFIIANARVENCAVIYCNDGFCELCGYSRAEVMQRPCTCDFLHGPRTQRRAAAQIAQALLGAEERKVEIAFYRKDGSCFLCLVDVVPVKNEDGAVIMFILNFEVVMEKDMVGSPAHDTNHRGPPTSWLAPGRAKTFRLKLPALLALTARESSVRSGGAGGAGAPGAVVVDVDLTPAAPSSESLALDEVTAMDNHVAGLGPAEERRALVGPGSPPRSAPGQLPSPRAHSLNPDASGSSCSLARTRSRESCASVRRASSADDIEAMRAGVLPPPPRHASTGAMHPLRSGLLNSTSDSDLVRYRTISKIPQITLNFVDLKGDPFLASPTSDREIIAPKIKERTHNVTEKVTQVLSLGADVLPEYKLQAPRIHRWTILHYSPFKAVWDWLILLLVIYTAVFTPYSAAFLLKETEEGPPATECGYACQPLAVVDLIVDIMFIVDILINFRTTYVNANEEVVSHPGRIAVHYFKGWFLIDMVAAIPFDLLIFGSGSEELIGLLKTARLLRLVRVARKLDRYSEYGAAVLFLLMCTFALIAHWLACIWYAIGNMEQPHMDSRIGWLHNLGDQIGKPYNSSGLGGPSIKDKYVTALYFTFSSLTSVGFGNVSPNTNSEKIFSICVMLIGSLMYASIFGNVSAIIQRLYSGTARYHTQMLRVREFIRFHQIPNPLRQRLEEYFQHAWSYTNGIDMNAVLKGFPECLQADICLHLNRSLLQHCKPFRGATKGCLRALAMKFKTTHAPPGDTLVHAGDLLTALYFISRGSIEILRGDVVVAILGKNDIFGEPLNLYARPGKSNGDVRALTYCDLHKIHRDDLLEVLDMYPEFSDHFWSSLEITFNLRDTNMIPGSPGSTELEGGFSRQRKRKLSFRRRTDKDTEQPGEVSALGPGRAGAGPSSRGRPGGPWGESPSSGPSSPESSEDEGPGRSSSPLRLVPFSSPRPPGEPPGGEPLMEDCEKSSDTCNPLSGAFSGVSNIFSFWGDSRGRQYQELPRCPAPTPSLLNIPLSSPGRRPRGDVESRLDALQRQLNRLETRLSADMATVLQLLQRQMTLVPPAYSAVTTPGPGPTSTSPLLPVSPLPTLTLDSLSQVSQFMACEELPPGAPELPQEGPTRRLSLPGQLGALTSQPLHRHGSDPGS
How it was run: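 Fluorescence polarization displacement of a high-affinity red fluorescent tracer from hERG channel–containing membrane fraction.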

[6] = target: T1, CYP1A2 (Homo sapiens, UniProt P05177); experiment: Inhibition of human CYP1A2 at 10 uM by P450-Glo assay relative to control; type: ADME
T1 sequence (P05177 whole entry): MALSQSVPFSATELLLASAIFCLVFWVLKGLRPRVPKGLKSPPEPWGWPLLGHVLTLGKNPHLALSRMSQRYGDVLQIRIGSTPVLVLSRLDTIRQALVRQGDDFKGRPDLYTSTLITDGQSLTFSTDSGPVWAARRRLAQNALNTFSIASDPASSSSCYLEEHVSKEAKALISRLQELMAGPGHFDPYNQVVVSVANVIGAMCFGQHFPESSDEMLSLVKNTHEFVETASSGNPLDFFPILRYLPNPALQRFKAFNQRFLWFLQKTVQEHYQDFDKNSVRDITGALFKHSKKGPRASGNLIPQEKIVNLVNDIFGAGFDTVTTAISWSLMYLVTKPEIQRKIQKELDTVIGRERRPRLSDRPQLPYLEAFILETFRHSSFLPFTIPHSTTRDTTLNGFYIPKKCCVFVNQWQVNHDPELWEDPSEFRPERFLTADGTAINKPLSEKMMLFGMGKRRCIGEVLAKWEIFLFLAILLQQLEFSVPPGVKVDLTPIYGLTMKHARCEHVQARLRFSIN
How it was run: (§2)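 P450-Glo luminescent platform: CYP action on each substrate generates light; decreased light taken as inhibition.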

[7] = target: CYP2C9 (Homo sapiens, UniProt P11712); experiment: Inhibition of human CYP2C9 at 10 uM by P450-Glo assay relative to control; type: ADME; how it was run: as §2
Sequence of CYP2C9 (P11712 whole entry): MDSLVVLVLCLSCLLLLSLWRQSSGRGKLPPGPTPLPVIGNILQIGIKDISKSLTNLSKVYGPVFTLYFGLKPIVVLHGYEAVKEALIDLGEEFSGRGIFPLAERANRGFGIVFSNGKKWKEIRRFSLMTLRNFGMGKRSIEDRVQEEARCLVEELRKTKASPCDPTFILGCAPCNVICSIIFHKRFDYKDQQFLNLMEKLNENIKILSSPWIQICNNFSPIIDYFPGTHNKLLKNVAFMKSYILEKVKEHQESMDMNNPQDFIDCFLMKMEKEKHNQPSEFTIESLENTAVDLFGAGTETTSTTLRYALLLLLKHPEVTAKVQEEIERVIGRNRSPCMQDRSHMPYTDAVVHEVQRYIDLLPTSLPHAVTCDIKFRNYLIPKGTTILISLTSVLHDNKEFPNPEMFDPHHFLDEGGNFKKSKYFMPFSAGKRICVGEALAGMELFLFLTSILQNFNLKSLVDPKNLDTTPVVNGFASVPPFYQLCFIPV

[8] = target: CYP2C19 (Homo sapiens, UniProt P33261); experiment: Inhibition of human CYP2C19 at 10 uM by P450-Glo assay relative to control; type: ADME; how it was run: as §2
Sequence of CYP2C19 (P33261 whole entry): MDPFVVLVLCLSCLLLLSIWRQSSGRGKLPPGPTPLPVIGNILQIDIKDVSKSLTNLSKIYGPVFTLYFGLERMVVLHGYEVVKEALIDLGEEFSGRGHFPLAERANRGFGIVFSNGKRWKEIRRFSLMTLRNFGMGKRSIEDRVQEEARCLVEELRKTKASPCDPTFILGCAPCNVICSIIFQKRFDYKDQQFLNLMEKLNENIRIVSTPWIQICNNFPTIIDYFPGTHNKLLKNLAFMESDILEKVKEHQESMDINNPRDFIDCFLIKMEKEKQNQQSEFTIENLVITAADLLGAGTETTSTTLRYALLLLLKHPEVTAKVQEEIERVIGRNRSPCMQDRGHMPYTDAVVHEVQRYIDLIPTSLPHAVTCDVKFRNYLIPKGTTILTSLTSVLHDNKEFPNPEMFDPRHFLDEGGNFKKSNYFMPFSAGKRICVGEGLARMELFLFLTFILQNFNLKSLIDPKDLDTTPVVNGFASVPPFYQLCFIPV

[9] = target: CYP2D6 (Homo sapiens, UniProt P10635); experiment: Inhibition of human CYP2D6 at 10 uM by P450-Glo assay relative to control; type: ADME; how it was run: as §2
Sequence of CYP2D6 (P10635 whole entry): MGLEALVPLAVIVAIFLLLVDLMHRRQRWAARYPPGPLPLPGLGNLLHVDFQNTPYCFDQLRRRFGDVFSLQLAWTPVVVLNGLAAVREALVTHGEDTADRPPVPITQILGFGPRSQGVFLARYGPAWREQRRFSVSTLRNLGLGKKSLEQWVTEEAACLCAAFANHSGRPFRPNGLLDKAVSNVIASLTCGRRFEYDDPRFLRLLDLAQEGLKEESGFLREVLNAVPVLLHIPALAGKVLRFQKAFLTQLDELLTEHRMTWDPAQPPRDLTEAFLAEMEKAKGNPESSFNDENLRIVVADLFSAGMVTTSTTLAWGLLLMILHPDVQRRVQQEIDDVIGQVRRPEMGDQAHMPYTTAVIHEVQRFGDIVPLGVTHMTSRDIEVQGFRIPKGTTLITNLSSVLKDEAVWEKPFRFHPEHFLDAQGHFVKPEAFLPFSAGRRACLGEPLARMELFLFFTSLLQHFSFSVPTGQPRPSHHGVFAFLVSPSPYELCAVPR

[10] = target: CYP3A4 (Homo sapiens, UniProt P08684); experiment: Inhibition of human CYP3A4 at 10 uM by P450-Glo assay relative to control; type: ADME; how it was run: as §2
Sequence of CYP3A4 (P08684 whole entry): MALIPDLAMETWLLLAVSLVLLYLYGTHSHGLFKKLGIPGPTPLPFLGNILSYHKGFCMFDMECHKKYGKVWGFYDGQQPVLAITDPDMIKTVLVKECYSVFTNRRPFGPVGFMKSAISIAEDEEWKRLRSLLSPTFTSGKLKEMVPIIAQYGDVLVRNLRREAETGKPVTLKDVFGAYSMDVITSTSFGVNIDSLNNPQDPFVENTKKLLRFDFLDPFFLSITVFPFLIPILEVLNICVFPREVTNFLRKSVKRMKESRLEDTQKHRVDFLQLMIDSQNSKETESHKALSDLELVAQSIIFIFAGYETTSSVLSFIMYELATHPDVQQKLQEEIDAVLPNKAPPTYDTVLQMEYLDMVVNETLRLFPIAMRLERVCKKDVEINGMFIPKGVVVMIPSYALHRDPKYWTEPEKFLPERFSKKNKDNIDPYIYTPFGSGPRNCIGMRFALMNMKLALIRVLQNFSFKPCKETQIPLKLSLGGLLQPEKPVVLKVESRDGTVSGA

[11] = Cytotoxicity against human A549 cells assessed as cell growth at 10 uM by CellTiter-Glo assay relative to control; type: cell-based; details: read-out: Activity
How it was run: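 A549 cells; cellular ATP measured by CellTiter-Glo luminescence as a proxy for cell number; paclitaxel 10 μM as positive control.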

[12] = test system: 786-0; experiment: Cytotoxicity against human 786-O cells assessed as mitochondrial viability at 10 uM by CMXRos staining based high-content imaging analysis relative to control; type: cell-based; details: 786-0, 10 µM
How it was run: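 786-O cells kept in RPMI-1640 with 2 mM glutamine, 10% FCS, streptomycin and penicillin G; mitochondria of live cells stained with MitoTracker Red CMXRos and imaged by high-content imaging.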

[13] = target: T2, Pteridine reductase 1 (Leishmania major) (UniProt Q01782); experiment: Inhibition of Leishmania major pteridine reductase 1 assessed as reduction in conversion of dihydrobiopterin to tetrahydrobiopterin at 10 uM up to 50 mins in presence of NADPH by cytochrome c reduction coupled photometric assay relative to control
T2 sequence (whole entry): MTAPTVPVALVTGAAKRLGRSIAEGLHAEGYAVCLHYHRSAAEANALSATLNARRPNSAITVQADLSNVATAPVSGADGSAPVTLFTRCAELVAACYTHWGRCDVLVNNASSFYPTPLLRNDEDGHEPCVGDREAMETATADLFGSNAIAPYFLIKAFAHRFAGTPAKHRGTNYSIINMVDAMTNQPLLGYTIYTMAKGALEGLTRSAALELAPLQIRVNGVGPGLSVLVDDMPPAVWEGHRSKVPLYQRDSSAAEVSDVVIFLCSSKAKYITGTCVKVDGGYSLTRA

[14] = target: T3, Pteridine reductase, putative (Trypanosoma brucei) (UniProt Q581W1); experiment: Inhibition of Trypanosoma brucei pteridine reductase 1 assessed as reduction in conversion of dihydrobiopterin to tetrahydrobiopterin at 10 uM up to 50 mins in presence of NADPH by cytochrome c reduction coupled photometric assay relative to control
T3 sequence (whole entry): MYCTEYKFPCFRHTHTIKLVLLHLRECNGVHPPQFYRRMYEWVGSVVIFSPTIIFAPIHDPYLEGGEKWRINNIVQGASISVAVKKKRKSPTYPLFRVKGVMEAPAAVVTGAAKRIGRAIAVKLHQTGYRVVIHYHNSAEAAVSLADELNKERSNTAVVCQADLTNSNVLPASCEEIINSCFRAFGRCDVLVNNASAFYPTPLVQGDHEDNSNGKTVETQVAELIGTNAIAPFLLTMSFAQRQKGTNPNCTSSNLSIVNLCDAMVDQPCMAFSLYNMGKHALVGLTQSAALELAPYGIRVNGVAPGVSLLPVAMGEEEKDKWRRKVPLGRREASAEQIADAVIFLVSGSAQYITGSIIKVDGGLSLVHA

[15] = Solubility in PBS after overnight incubation by nephelometry; type: physicochemical
[16] = Solubility in pH 7.4 Hanks simulated body fluid after overnight incubation by nephelometry; type: physicochemical
[17] = target: Trypanothione reductase (Trypanosoma cruzi) (UniProt P28593); experiment: Inhibition of Trypanosoma cruzi trypanothione reductase assessed as reduction in NADPH consumption at 2.5 uM using 100 uM trypanothione disulfide as substrate by spectrophotometric method relative to control; how it was run: as §1
[18] = target: Trypanothione reductase (Trypanosoma cruzi) (UniProt P28593); experiment: Inhibition of Trypanosoma cruzi trypanothione reductase assessed as reduction in NADPH consumption at 2.5 uM using 40 uM trypanothione disulfide as substrate by spectrophotometric method relative to control; how it was run: as §1
[19] = target: Trypanothione reductase (Trypanosoma cruzi) (UniProt P28593); experiment: Inhibition of Trypanosoma cruzi trypanothione reductase assessed as reduction in NADPH consumption at 5 uM using 100 uM trypanothione disulfide as substrate by spectrophotometric method relative to control; how it was run: as §1
[20] = target: Trypanothione reductase (Trypanosoma cruzi) (UniProt P28593); experiment: Inhibition of Trypanosoma cruzi trypanothione reductase assessed as reduction in NADPH consumption at 5 uM using 40 uM trypanothione disulfide as substrate by spectrophotometric method relative to control; how it was run: as §1
[21] = target: T2, Pteridine reductase 1 (Leishmania major); experiment: Inhibition of Leishmania major pteridine reductase 1 assessed as reduction in conversion of dihydrobiopterin to tetrahydrobiopterin at 25 uM up to 50 mins in presence of NADPH by cytochrome c reduction coupled photometric assay relative to control
[22] = target: T3, Pteridine reductase, putative (Trypanosoma brucei); experiment: Inhibition of Trypanosoma brucei pteridine reductase 1 assessed as reduction in conversion of dihydrobiopterin to tetrahydrobiopterin at 25 uM up to 50 mins in presence of NADPH by cytochrome c reduction coupled photometric assay relative to control
[23] = target: Trypanothione reductase (Trypanosoma cruzi, UniProt P28593); experiment: Inhibition of Trypanosoma cruzi trypanothione reductase assessed as reduction in NADPH consumption using varying levels of trypanothione disulfide as substrate by Lineweaver-Burk plot analysis
Sequence of Trypanothione reductase (P28593 whole entry): as the sequence (P28593 whole entry, looked up) above
How it was run: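 Recombinant T. cruzi TR (5-10 mU) at 25 °C in 40 mM HEPES, 1 mM EDTA, pH 7.5, with 100 μM NADPH and 5% DMSO. Reaction started with TS2 and NADPH consumption followed at 340 nm. TS2 varied at 20, 40, 60, 100 and 200 μM without inhibitor and at two fixed inhibitor concentrations. Inhibition type read from Lineweaver-Burk plots. Ki fitted from direct plot by non-linear least squares. Inhibitor assays run at least in duplicate.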

Row | inhibition [1] | inhibition [2] [%] | inhibition [3] [%] | inhibition at 10 µM [6] [%] | inhibition at 10 µM [7] [%] | inhibition at 10 µM [8] [%] | inhibition at 10 µM [9] [%] | inhibition at 10 µM [10] [%] | inhibition [13] [%] | solubility kinetic [15] [µM] | solubility kinetic [16] [µM] | Compound | inhibition at 10 µM [5] [%] | viability at 10 µM [11] [%] | Activity [12] [%] | further results
1 | 88% | 8.1 | 20.6 | 87.2 | 61.6 | 71 | 101 | 22.1 | 2.98 | 70 (≈ 24.2 µg/mL) | 35 (≈ 12.1 µg/mL) | COc1cccc2c1C(=O)c1c(oc3c1c(=O)oc1ccccc13)C2=O | -58 | 130 | 96.22 | inhibition of growth at 5 µM [4]: 29%; inhibition [14]: -6.79%
2 | inactive | 37 | 37.2 | 94.6 | 92.5 | 103 | 106 | 88.2 | – | 35 (≈ 13.1 µg/mL) | 35 (≈ 13.1 µg/mL) | CC(=O)Oc1cccc2c1C(=O)c1c(oc3c1c(=O)oc1ccccc13)C2=O | 4.02 | 157 | 98.86 | –
3 | Active | 29 | 23 | – | – | – | – | – | – | – | – | O=C1C=C(Oc2ccccc2)C(=O)c2ccccc21 | – | – | – | –
4 | – | – | – | 40.8 | 44.6 | 83.8 | 95.2 | 9.44 | -5.5 | 14 (≈ 4.65 µg/mL) | 35 (≈ 11.6 µg/mL) | O=C1c2cccc(O)c2C(=O)c2c1oc1c2c(=O)oc2ccccc21 | 19.5 | 167 | 85.82 | inhibition [17]: 11.6%; inhibition [18]: 42.9%
5 | – | – | – | 48.2 | 32.4 | 46.1 | 71 | 14.8 | – | 70 (≈ 22.1 µg/mL) | 70 (≈ 22.1 µg/mL) | O=C1c2ccccc2C(=O)c2c1oc1c2c(=O)oc2ccccc21 | -20.3 | 146 | 89.15 | inhibition [19]: 18%; inhibition [20]: 19.1%; inhibition [21]: -0.4%; inhibition [22]: -6.44%
6 | – | – | – | – | – | – | – | – | – | – | – | c1cc2cc(-c3ccc(C4(N5CCCC5)CCCCC4)s3)ccc2[nH]1 | – | – | – | Ki [23]: 4 µM
7 | inactive | 7.9 | 2.1 | 38.5 | 42.4 | 35.7 | 55 | 7.93 | 5.16 | 35 (≈ 12.8 µg/mL) | 70 (≈ 25.6 µg/mL) | O=C1c2cc3ccccc3cc2C(=O)c2c1oc1c2c(=O)oc2ccccc21 | 9.77 | 140 | 89.59 | inhibition [14]: 6.11%
8 | inactive | – | – | 93.5 | 99.2 | 109 | 108 | 88.7 | – | 35 (≈ 13.1 µg/mL) | 35 (≈ 13.1 µg/mL) | CC(=O)Oc1cccc2c1C(=O)c1oc3c(c1C2=O)c(=O)oc1ccccc13 | 86.8 | 183 | 90.52 | inhibition [19]: 35.2%; inhibition [20]: 41%; inhibition of growth at 5 µM [4]: 38%
